Assay results taken from ChEMBL document CHEMBL1811772, “Identification of ostruthin from Peucedanum ostruthium rhizomes as an inhibitor of vascular smooth muscle cell proliferation” (J Nat Prod, 2011).
Calls of active or inactive are those of the source. The rule behind the calls is not given here.

How the values were obtained:
VSMC = assay: Antiproliferative activity against serum-stimulated primary rat aortic VSMC at 30 uM after 30 mins by resazurin conversion assay; type: functional, tissue-based; conditions: Aorta
Method in brief: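 Primary rat aortic VSMC were serum-starved 24 h, pretreated 30 min with 30 μM sample or 0.1% DMSO vehicle, and stimulated 48 h with 10% calf serum. Resazurin (10 μg/mL, 2 h) conversion was read as fluorescence at ex 535/em 580 nm and expressed as fold over unstimulated vehicle cells. Mean ± SD, n = 3, ANOVA/Tukey.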

[1] = Cytotoxicity against primary rat aortic VSMC as cell viability at 30 uM by trypan blue exclusion assay (reference value: 98+/-2%); type: cell-based; conditions: primary rat aortic vascular smooth muscle cells (VSMC), read-out: Activity
[2] = Antiproliferative activity against serum-stimulated primary rat aortic VSMC after 30 mins by resazurin conversion assay; type: functional, tissue-based; conditions: Aorta
Method in brief: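 Sprague–Dawley rat thoracic aorta VSMC were seeded at 1 × 10^4 cells/well, serum-starved 24 h, pretreated 30 min with sample or vehicle (final DMSO 0.1%), then stimulated 48 h with 10% calf serum. They were then washed and given 10 μg/mL resazurin for 2 h, with fluorescence read at ex 535/em 580 nm. Signals were normalized to unstimulated vehicle cells. IC50 was obtained by nonlinear regression; mean ± SD from ≥3 independent experiments.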

[3] = Antiproliferative activity in primary rat aortic VSMC assessed as inhibition of serum-induced DNA synthesis pretreated 30 mins prior serum addition measured after 20 hrs by BrdU incorporation assay; conditions: Aorta
A10 = assay: Antiproliferative activity against rat A10; type: functional, cell-based

Structure (SMILES) | Activity (VSMC) | also measured
CC(C)=CCC/C(C)=C/Cc1cc2ccc(=O)oc2cc1O [OSTRUTHIN] | Active | viability at 30 µM [1]: 92%; IC50 [2]: 11 µM; IC50 [3]: 17 µM
COc1ccc2ccc(=O)oc2c1CC=C(C)C [OSTHOLE] | inactive | IC50 (A10): 13.6 µM
CC(C)=CCOc1c2ccoc2cc2oc(=O)ccc12 | inactive | 
CC(C)=CCOc1c2occc2cc2ccc(=O)oc12 | inactive | 
CC(C)(O)[C@H](O)COc1c2ccoc2cc2oc(=O)ccc12 | inactive | 
C/C=C(/C)C(=O)O[C@H](COc1c2ccoc2cc2oc(=O)ccc12)C(C)(C)O | inactive | 
CC1(C)O[C@H]1COc1c2ccoc2cc2oc(=O)ccc12 | inactive | 
